In brackets after ≈: the same amount, converted by molar mass. Activity calls are given as the source filed them. The calls are words filed in the database; no cut-off is given here.
Assays:
Proteus = assay: Antibacterial activity against Proteus spp. assessed as growth inhibition after 18 to 24 hrs; format: functional
How it was run: (§1)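 Clinical isolates from a regional epidemiology institute. Broth microdilution: inoculum 5 × 10⁵ CFU/ml in Müller-Hinton broth (pH 7.3) with serial concentrations of salts, incubated at 35 °C for 18–24 h. MIC taken as lowest concentration with no detectable bacterial growth.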

Klebsiella pneumoniae = assay: Antibacterial activity against Klebsiella pneumoniae assessed as growth inhibition after 18 to 24 hrs; format: functional; how it was run: as §1
Staphylococcus aureus [1] = assay: Antibacterial activity against Staphylococcus aureus assessed as growth inhibition after 18 to 24 hrs; format: functional; how it was run: as §1
[2] = test system: Staphylococcus epidermidis; assay: Antibacterial activity against Staphylococcus epidermidis assessed as growth inhibition after 18 to 24 hrs; format: functional; how it was run: as §1
Staphylococcus aureus [3] = assay: Antibacterial activity against Staphylococcus aureus 25923 assessed as increase in polydispersity index of plasmid DNA at 0.01 mg/ml after 1 hr by light scatterning method (reference value: 0.425 no unit); format: functional
[4] = Cytotoxicity against human skin fibroblasts after 72 hrs by MTT assay; design: species or system Skin fibroblast
How it was run: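 Human skin fibroblasts seeded at 3000 cells/well, attached overnight, then exposed to salt solutions (1 µg/ml–1 mg/ml) for 72 h at 37 °C, 5% CO₂. Cells washed with fresh medium and subjected to MTT assay; reduced product read at 550 nm. CC50 derived.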

Staphylococcus aureus [5] = assay: Antibacterial activity against Staphylococcus aureus 25923 assessed as DNA fragmentation at 10 ug/ml after 1 hr by SYBR green staining-based fluorescent microscopic analysis; format: functional, organism-based
How it was run: (§2)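 S. aureus 25923 pre-grown on blood agar at 37 °C, cultured overnight in Müller-Hinton broth (pH 7.3), pelleted and resuspended in PBS. After treatment, cells centrifuged 3000 g 15 min, washed twice in PBS, embedded in agarose microgels, lysed, stained with SYBR Green I and imaged by fluorescence microscopy.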

Staphylococcus aureus [6] = assay: Antibacterial activity against Staphylococcus aureus 25923 assessed as DNA migration out of cells at 10 ug/ml after 1 hr by SYBR green staining-based fluorescent microscopic analysis; format: functional, organism-based; how it was run: as §2
Staphylococcus aureus [7] = assay: Antibacterial activity against Staphylococcus aureus 25923 assessed as partial DNA fragmentation at 0.01 to 10 mg/ml after 1 hr by agarose gel electrophoresis method
Staphylococcus aureus [8] = assay: Antibacterial activity against Staphylococcus aureus 25923 assessed as decrease in zeta potential of plasmid DNA at 0.1 mg/ml after 1 hr by light scatterning method (reference value: -50.7 +/- 1 mV); format: functional
Staphylococcus aureus [9] = assay: Antibacterial activity against Staphylococcus aureus 25923 assessed as increase in hydrodynamic diameter of plasmid DNA at 0.1 mg/ml after 1 hr by light scatterning method (reference value: 360.7 +/- 18 nm); format: functional
Staphylococcus aureus [10] = assay: Antibacterial activity against Staphylococcus aureus 25923 assessed as increase in hydrodynamic diameter of plasmid DNA at 0.01 mg/ml after 1 hr by light scatterning method (reference value: 360.7 +/- 18 nm); format: functional
Staphylococcus aureus [11] = assay: Antibacterial activity against Staphylococcus aureus 25923 assessed as decrease in zeta potential of plasmid DNA at 0.01 mg/ml after 1 hr by light scatterning method (reference value: -50.7 +/- 1 mV); format: functional
Staphylococcus aureus [12] = assay: Antibacterial activity against Staphylococcus aureus 25923 assessed as increase in polydispersity index of plasmid DNA at 0.1 mg/ml after 1 hr by light scatterning method (reference value: 0.425 no unit); format: functional

MIC (Proteus) [µg/mL] | MIC (Klebsiella pneumoniae) [µg/mL] | MIC (Staphylococcus aureus [1]) [µg/mL] | MIC [2] [µg/mL] | SMILES | further results
> 1000 | > 1000 | 50 | 50 | CC1(C)OCc2c(C[P+](c3ccccc3)(c3ccccc3)c3ccccc3)c(C[P+](c3ccccc3)(c3ccccc3)c3ccccc3)nc(C[P+](c3ccccc3)(c3ccccc3)c3ccccc3)c2O1.[Cl-].[Cl-].[Cl-] | 
> 1000 | > 1000 | > 1000 | > 1000 | Cl.OCc1nc(C[P+](c2ccccc2)(c2ccccc2)c2ccccc2)c(O)c(CO)c1CO.[Cl-] | 
> 1000 | > 1000 | 1000 | 1000 | Cc1nc(C[P+](c2ccccc2)(c2ccccc2)c2ccccc2)c(CO)c(CO)c1O.Cl.[Cl-] | 
> 1000 | > 1000 | 62.5 | 50 | CC1(C)OCc2c(C[P+](c3ccccc3)(c3ccccc3)c3ccccc3)cnc(C[P+](c3ccccc3)(c3ccccc3)c3ccccc3)c2O1.[Cl-].[Cl-] | 
> 1000 | > 1000 | 500 | 500 | Cl.OCc1c(O)c(C[P+](c2ccccc2)(c2ccccc2)c2ccccc2)nc(C[P+](c2ccccc2)(c2ccccc2)c2ccccc2)c1C[P+](c1ccccc1)(c1ccccc1)c1ccccc1.[Cl-].[Cl-].[Cl-] | 
> 1000 | > 1000 | 1000 | 1000 | Cc1ncc(C[P+](c2ccccc2)(c2ccccc2)c2ccccc2)c(CO)c1O.Cl.[Cl-] | 
> 1000 | > 1000 | > 1000 | > 1000 | CC1(C)OCc2c(CO)c(CO)nc(C[P+](c3ccccc3)(c3ccccc3)c3ccccc3)c2O1.[Cl-] | 
> 1000 | > 1000 | 5 | 5 | Cc1nc(C[P+](c2ccccc2)(c2ccccc2)c2ccccc2)c(C[P+](c2ccccc2)(c2ccccc2)c2ccccc2)c2c1OC(C)(C)OC2.[Cl-].[Cl-] | Activity (Staphylococcus aureus [3]): 0.717; CC50 at 72 h [4]: 160 µg/mL; Activity (Staphylococcus aureus [5]): Active; Activity (Staphylococcus aureus [6]): Active; Activity (Staphylococcus aureus [7]): Active; Activity (Staphylococcus aureus [8]): -35.2 mV; Activity (Staphylococcus aureus [9]): 452.3 nm; Activity (Staphylococcus aureus [10]): 500.9 nm; Activity (Staphylococcus aureus [11]): -46.6 mV; Activity (Staphylococcus aureus [12]): 0.844
> 1000 | > 1000 | 1000 | 1000 | Cc1ncc(C[P+](c2ccccc2)(c2ccccc2)c2ccccc2)c2c1OC(C)(C)OC2.[Cl-] | 
> 1000 | > 1000 | 1000 | 1000 | Cc1nc(CO)c(C[P+](c2ccccc2)(c2ccccc2)c2ccccc2)c(CO)c1O.Cl.[Cl-] | 
> 1000 | > 1000 | 1000 | 1000 | Cc1nc(C[P+](c2ccccc2)(c2ccccc2)c2ccccc2)c(C[P+](c2ccccc2)(c2ccccc2)c2ccccc2)c(CO)c1O | 
> 1000 | > 1000 | 100 | 100 | CC(=O)Oc1c(C)nc(C[P+](c2ccccc2)(c2ccccc2)c2ccccc2)c2c1COC(C)(C)OC2.[Cl-] | 
> 1000 | > 1000 | 250 | 250 | Cl.OCc1c(C[P+](c2ccccc2)(c2ccccc2)c2ccccc2)cnc(C[P+](c2ccccc2)(c2ccccc2)c2ccccc2)c1O.[Cl-].[Cl-] | 

SMILES | MIC (Proteus) [µg/mL] | MIC (Klebsiella pneumoniae) [µg/mL] | MIC (Staphylococcus aureus [1]) [µg/mL] | MIC [2] [µg/mL] | further results
CN[C@H](CC(C)C)C(=O)N[C@H]1C(=O)N[C@@H](CC(N)=O)C(=O)N[C@H]2C(=O)N[C@H]3C(=O)N[C@H](C(=O)N[C@H](C(=O)O)c4cc(O)cc(O)c4-c4cc3ccc4O)[C@H](O)c3ccc(c(Cl)c3)Oc3cc2cc(c3O[C@@H]2O[C@H](CO)[C@@H](O)[C@H](O)[C@H]2O[C@H]2C[C@](C)(N)[C@H](O)[C@H](C)O2)Oc2ccc(cc2Cl)[C@H]1O [VANCOMYCIN] | > 1000 | > 1000 | 2.5 (≈ 1.73 µM) | 2.5 (≈ 1.73 µM) | 

From ChEMBL document CHEMBL2396649, “Synthesis and antibacterial activity of novel phosphonium salts on the basis of pyridoxine” (Bioorg Med Chem, 2013)
